NPY-Y2 PAM-ag – potentiators or agonists of human neuropeptide Y receptor Y2; P49146; cells expressing NPY-Y2, potentiator/agonist read-out; activation, % at 3.6 µM; hit rate 0.45% among 220,000; in the data active = activation above about 27%;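 also: cells stimulated with NPY near EC25 plus isoproterenol at EC100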
S1P4 ag – agonists of human S1P4 receptor. S1P4-expressing cell line, agonist reporter assay. activation, % at 4.98 µM. O95977. AID 1509. hit rate 0.35% among 220,000; in the data active = activation above about 11%
NPY Y2 blocker – NPY-Y2 (human) receptor antagonism; P49146; NPY-Y2 expressing cells, antagonist mode; inhibition, % at 2.7 µM; hit rate 0.99% among 140,000; AID 793; in the data active = inhibition above about 17%
NPY1 pot ag – human NPY-Y1 potentiation or agonism, primary screen. hit rate 0.37% among 220,000. AID 1304. activation, % at 3.6 µM. P25929. NPY-Y1 expressing cells, potentiator/agonist activation; in the data active = activation above about 33%, passing the limit was not always enough;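 also: cells stimulated with NPY at EC10 then isoproterenol at EC100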
Target sequence (P25929 whole entry, looked up): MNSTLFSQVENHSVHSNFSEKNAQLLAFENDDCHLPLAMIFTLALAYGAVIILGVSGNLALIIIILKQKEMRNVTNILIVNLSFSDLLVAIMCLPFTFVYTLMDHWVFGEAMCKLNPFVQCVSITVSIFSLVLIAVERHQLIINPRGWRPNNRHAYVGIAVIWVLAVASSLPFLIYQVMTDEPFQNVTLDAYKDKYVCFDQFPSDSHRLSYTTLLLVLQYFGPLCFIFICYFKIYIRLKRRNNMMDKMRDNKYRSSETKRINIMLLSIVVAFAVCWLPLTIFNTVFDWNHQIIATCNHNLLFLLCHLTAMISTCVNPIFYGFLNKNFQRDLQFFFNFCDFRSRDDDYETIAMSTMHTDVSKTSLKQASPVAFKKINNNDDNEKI
NPY Y1 blocker – blocks the human neuropeptide Y Y1 receptor; hit rate 1% among 200,000; HEK293-CNG Y1 cells, membrane potential fluorescence; NPY at EC95, then isoproterenol; AID 1040; inhibition, % at 3.6 µM; P25929;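 active = inhibition above the campaign mean inhibition of all tested compounds plus 3 SD, cut at about 20% in these data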
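Assay system: HEK293 cells with Y1 receptor plus CNG channel | Probe or stimulus: NPY (25 nM), isoproterenol (1 µM), Ro 20-1724 (25 µM) | Timing: Compound incubation 1 h at room temperature, readout 45 min post-stimulation | Measured by: Membrane-potential fluorescent dye readout | Benchmarks: High control isoproterenol alone, low control NPY with isoproterenol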
S1P4 antagonist – blocks the human S1P4 receptor; O95977; S1P4-expressing cells, antagonist mode, reporter read-out; inhibition, % at 4.98 µM; hit rate 0.26% among 220,000; AID 1510; in the data active = inhibition above about 29%
NPY1 antag ctr – human NPY-Y1 antagonism in NPY-Y2 counter-screen. inhibition, % at 3.6 µM. hit rate 19% among 710. cell-based NPY-Y1 antagonism counterscreen. shares compounds with NPY Y2 blocker; in the data active = inhibition above about 20%;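 also: cells challenged with NPY then isoproterenol with cAMP sensed through a CNG channel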
NPY2 antag conf – confirmation of human neuropeptide Y receptor Y2 antagonists. shares compounds with NPY Y2 blocker. HEK293 NPY-Y2 CNG channel, membrane potential fluorescence. inhibition, % at 2.8 µM. hit rate 32% among 710. AID 1257;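 active = mean inhibition of triplicate wells above the hit cutoff set in the primary screen, cut at about 17% in these data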
Hits are given with their value; . = inactive; / = not tested or not shown. Hits are enriched below; roughly 2.4% of the tested compounds scored in any of these assays.

SMILES | NPY-Y2 PAM-ag | S1P4 ag | NPY Y2 blocker | NPY1 pot ag | NPY Y1 blocker | S1P4 antagonist | NPY1 antag ctr | NPY2 antag conf
C/C(Cn1nnc([N+](=O)[O-])n1)=N\NC(=O)c1ccc(O)cc1O | . | . | 25.4 | . | . | . | . | .
CCOc1ccc(C(C(=O)NC2CCCC2)N(Cc2ccccc2)C(=O)c2nsc(Cl)c2Cl)cc1 (configuration not stated) | . | . | 25.0 | . | . | . | 20.6 | .
Cc1cccc2sc(N(CCN(C)C)C(=O)c3cc(Cl)sc3Cl)nc12 | . | . | . | . | . | . | / | /
CC1CCN(C(=O)Cn2c(=O)n(Cc3ccc4c(c3)OCO4)c(=O)c3ccccc32)CC1 | . | . | . | . | . | . | / | /
CC/C(=C\C1CCCCC1)C(NP(=O)(c1ccccc1)c1ccccc1)c1ccccc1 (configuration not stated) | . | . | 23.0 | . | . | . | 38.2 | 34.4
Cc1ccc(Cc2nnc3n(-c4ccccc4)nc(C(=O)c4ccccc4)n3c2=O)cc1 | . | . | 17.2 | . | . | . | 40.4 | 67.4
CC(C)(C)CC(C)(C)NCC(O)COc1ccc2c(c1)CCC2 (configuration not stated) | . | . | . | . | . | . | / | /
O=C(Nc1ccc(S(=O)(=O)NC2CCCC2)cc1)c1cnccn1 | . | . | 22.7 | . | . | . | . | .
Cc1ccc(CSc2nnc(-c3cccc(S(=O)(=O)N4CCOCC4)c3)n2CC(C)C)cc1 | . | . | 17.9 | . | . | . | . | .
CCCCNC(=O)c1onc(CSc2cccc(C)c2)c1C(=O)O | . | . | 21 | . | . | . | . | .
CCn1c(=N)n(CC(=O)C23CC4CC(CC(C4)C2)C3)c2ccccc21 | . | . | 26.7 | . | . | . | 20.7 | 32.1
Cc1ccc([N+](=O)[O-])cc1NC(=O)c1ccc(-c2ccccc2)cc1 | . | . | 22.1 | . | . | . | . | .
CCOC(=O)CCCCC(=O)c1[nH]c(=O)[nH]c1CSc1nnc2c3ccccc3n(C(C)C)c2n1 | . | . | 32.1 | . | . | . | . | 44.9
Cc1c(N2C(=O)CSC2c2ccc(F)cc2)c(=O)n(-c2ccccc2)n1C (configuration not stated) | . | . | / | . | / | . | / | /
Cc1ccc(C(=O)NC(NC(=O)c2ccc(C)cc2)c2cccc([N+](=O)[O-])c2)cc1 | . | . | . | . | . | . | / | /
CCCCNS(=O)(=O)c1ccc2c(c1)oc(=O)n2CC(=O)OCC | . | . | . | . | . | . | / | /
COC(=O)c1ccc(CN2CCC(CO)(Cc3ccccc3Cl)CC2)cc1 | . | . | / | . | . | . | / | /
O=C(CCCN1C(=O)/C(=C/c2ccccc2Cl)SC1=S)NNC(=O)c1cccnc1 | . | . | / | . | / | . | / | /
N#Cc1nc(COc2ccc(Cl)cc2Cl)oc1N1CCN(c2ccccc2)CC1 | . | . | 17.2 | . | . | . | 28.6 | 20.7
CN(C)c1ccc(/C=C2\SC(=O)N(CC(O)Cn3c4ccccc4c4ccccc43)C2=O)cc1 (configuration not stated) | . | . | 21.1 | . | . | . | 25.9 | .
N#C/C(=C\c1cn(Cc2ccc(F)cc2)c2ccccc12)C(=O)NCc1ccco1 | . | . | 18.1 | . | . | . | . | .
O=C(CN1CCN(Cc2ccccc2Cl)C1=O)NCc1ccccn1 | . | . | / | . | / | . | / | /
O=C(CCCl)N1CCCC2(CCCCC2)C1 | . | . | / | . | / | . | / | /
O=C(NCCCn1ccnc1)c1sc2cccc(F)c2c1Cl | . | . | . | . | . | . | / | /
CCOC(=O)c1ccccc1NC(=O)CSc1nnc(COc2ccccc2C)n1C | . | . | 19 | . | . | . | . | .
Cc1ccc(C(=O)N2CCCC2)cc1S(=O)(=O)Nc1cccc(C)c1C | . | . | / | . | . | . | / | /
COC(=O)c1cc2occc2n1Cc1nc(-c2ccccc2Cl)oc1C | . | . | 19.9 | . | . | . | . | 20.4
Fc1ccc(CSc2nnc(-c3cccnc3)n2Cc2ccco2)cc1 | . | . | . | . | . | . | / | /
Clc1ccc(OCc2cc(-c3ccccc3)no2)cc1Cl | . | . | 22.9 | . | . | . | 39.3 | 38.5

Screens deposited in PubChem BioAssay by The Scripps Research Institute Molecular Screening Center.
